According to ChEMBL document CHEMBL1131423, “N-(2-Benzoylphenyl)-L-tyrosine PPARgamma agonists. 2. Structure-activity relationship and optimization of the phenyl alkyl ether moiety” (J Med Chem, 1998):
≈ marks a conversion by molar mass, not a printed value. Calls of active or inactive are those of the source. No cut-off for these calls is given here.

Tests used:
[1] = target: T1, Peroxisome proliferator-activated receptor alpha (Homo sapiens) (UniProt Q07869); experiment: Compound was tested in vitro for inhibiting the 50% binding of Peroxisome proliferator activated receptor alpha; IA = 'inactive'
T1 sequence (whole entry): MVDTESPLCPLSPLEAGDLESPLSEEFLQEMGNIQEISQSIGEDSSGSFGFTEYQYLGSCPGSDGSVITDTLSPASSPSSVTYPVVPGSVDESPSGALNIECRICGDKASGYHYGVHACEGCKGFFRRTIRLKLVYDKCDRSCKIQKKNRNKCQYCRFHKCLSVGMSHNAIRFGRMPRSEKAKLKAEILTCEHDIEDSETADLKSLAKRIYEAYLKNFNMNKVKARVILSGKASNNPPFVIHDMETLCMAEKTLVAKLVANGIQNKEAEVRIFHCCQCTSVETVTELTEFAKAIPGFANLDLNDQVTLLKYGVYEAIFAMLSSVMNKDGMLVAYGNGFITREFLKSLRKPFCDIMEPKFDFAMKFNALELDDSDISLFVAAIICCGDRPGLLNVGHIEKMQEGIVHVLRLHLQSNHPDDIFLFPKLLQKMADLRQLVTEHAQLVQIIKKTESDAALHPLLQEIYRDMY

[2] = target: T2, Peroxisome proliferator-activated receptor alpha (Homo sapiens, UniProt Q07869); experiment: In vitro transactivation of Peroxisome proliferator activated receptor alpha.; assay type: functional
T2 sequence (Q07869 whole entry): T1 sequence (whole entry)

[3] = target: T2, Peroxisome proliferator-activated receptor alpha; experiment: Tested in vitro for inhibiting the 50% binding of Peroxisome proliferator activated receptor alpha
[4] = target: T3, Peroxisome proliferator-activated receptor gamma (Homo sapiens) (UniProt P37231); experiment: Inhibition of Peroxisome proliferator activated receptor gamma
T3 sequence (whole entry): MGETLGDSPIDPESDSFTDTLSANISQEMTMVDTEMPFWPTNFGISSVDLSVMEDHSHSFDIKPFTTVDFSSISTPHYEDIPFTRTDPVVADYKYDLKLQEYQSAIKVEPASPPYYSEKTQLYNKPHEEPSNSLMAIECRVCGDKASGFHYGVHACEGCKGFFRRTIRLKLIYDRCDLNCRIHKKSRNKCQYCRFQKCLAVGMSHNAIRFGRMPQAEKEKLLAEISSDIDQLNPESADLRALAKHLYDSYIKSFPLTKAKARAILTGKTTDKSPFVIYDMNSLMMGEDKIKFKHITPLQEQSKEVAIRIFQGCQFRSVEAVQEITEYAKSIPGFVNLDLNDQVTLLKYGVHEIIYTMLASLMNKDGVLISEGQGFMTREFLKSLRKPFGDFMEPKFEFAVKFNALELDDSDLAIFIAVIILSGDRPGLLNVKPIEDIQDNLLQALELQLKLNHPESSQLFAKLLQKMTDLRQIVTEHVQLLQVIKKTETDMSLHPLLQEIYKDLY
How it was run: (§1)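 Competitive radioligand binding to PPARγ with [3H]BRL 49653 as the radioligand. […] It is converted to an apparent Ki by Ki = IC50/(1 + [L]/Kd), and results are given as pKi.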

[5] = The solubility determined by equilibrating an excess of solid material in 500 microL of simulated gastric fluid; assay type: ADME; details: read-out: S
How it was run: (§2)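 Samples are filtered (0.22 µm) and diluted in water/acetonitrile 60:40. The dissolved concentration is measured by reversed-phase HPLC on a phenyl column with 0.05% TFA water/acetonitrile (60:40), 1 mL/min, and UV detection at each compound's maximum. Results are in mg/mL.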

[6] = The solubility determined by equilibrating an excess of solid material in 500 microL of pH 7.4 phosphate buffer; assay type: ADME; details: read-out: S; how it was run: as §2
[7] = target: T3, Peroxisome proliferator-activated receptor gamma (Homo sapiens); experiment: Compound was tested in vitro for inhibiting the 50% binding of Peroxisome proliferator activated receptor gamma; IA = Inactive; how it was run: as §1
[8] = target: T4, Peroxisome proliferator-activated receptor gamma (Homo sapiens, UniProt P37231); experiment: Inhibition by 50% of in vitro binding to Peroxisome proliferator activated receptor gamma
T4 sequence (P37231 whole entry): T3 sequence (whole entry)

[9] = target: Peroxisome proliferator-activated receptor gamma (Homo sapiens) (UniProt P37231); experiment: Compound was tested in vitro for inhibiting the 50% binding of Peroxisome proliferator activated receptor gamma; IA = Inactive

EC50 [2] [nM] | Ki [3] [nM] | Log Ki [4] | Compound | also measured
> 10000 | > 3020 |  | COCn1c(-c2ccccc2)nc(C)c1CCOc1ccc(C[C@H](Nc2ccccc2C(=O)c2ccccc2)C(=O)O)cc1 | 
 |  | inactive | C/C(=C\c1ccccc1)COc1ccc(C[C@H](Nc2ccccc2C(=O)c2ccccc2)C(=O)O)cc1 | 
 |  | inactive | COc1ccc(COc2ccc(C[C@H](Nc3ccccc3C(=O)c3ccccc3)C(=O)O)cc2)cc1OC | 
 |  | inactive | O=C(c1ccccc1)c1ccccc1N[C@@H](Cc1ccc(OCc2cnc3ccccc3c2)cc1)C(=O)O | 
389 | 107 |  | COc1ccc(-c2nc(CCOc3ccc(C[C@H](Nc4ccccc4C(=O)c4ccccc4)C(=O)O)cc3)c(C)o2)cc1 | 
 |  | inactive | Cc1nc(COc2ccc(C[C@H](Nc3ccccc3C(=O)c3ccccc3)C(=O)O)cc2)n2nc(Cl)ccc12 | 
> 10000 | > 3020 |  | Cc1oc(-c2ccncc2)nc1CCOc1ccc(C[C@H](Nc2ccccc2C(=O)c2ccccc2)C(=O)O)cc1 | solubility thermodynamic [5]: 5 µg/mL (≈ 9.13 µM); solubility thermodynamic [6]: 846 µg/mL (≈ 1540 µM)
> 10000 | > 3020 |  | Cc1sc(NCCCN(C)C)nc1CCOc1ccc(C[C@H](Nc2ccccc2C(=O)c2ccccc2)C(=O)O)cc1 | 
 |  | inactive | COc1ccc(COc2ccc(C[C@H](Nc3ccccc3C(=O)c3ccccc3)C(=O)O)cc2)cc1Br | 
 |  | inactive | CN(CCOc1ccc(C[C@H](Nc2ccccc2C(=O)c2ccccc2)C(=O)O)cc1)Cc1cccs1 | 
 |  | inactive | Cc1ccc[n+]2c1=NC(c1ccccc1)C=2COc1ccc(C[C@H](Nc2ccccc2C(=O)c2ccccc2)C(=O)O)cc1 (stereo partly drawn) | 
257 | 56.2 |  | Cc1oc(-c2ccc(F)cc2)nc1CCOc1ccc(C[C@H](Nc2ccccc2C(=O)c2ccccc2)C(=O)O)cc1 | 
> 10000 | > 3020 |  | Cc1[nH]c(-c2ccccc2)nc1CCOc1ccc(C[C@H](Nc2ccccc2C(=O)c2ccccc2)C(=O)O)cc1 | 
6460 | > 3020 |  | Cc1sc(N2CCN(C)CC2)nc1CCOc1ccc(C[C@H](Nc2ccccc2C(=O)c2ccccc2)C(=O)O)cc1 | solubility thermodynamic [5]: > 6000 µg/mL; solubility thermodynamic [6]: 10 µg/mL (≈ 17.1 µM)
2750 | 468 |  | Cc1ccsc1-c1nc(CCOc2ccc(C[C@H](Nc3ccccc3C(=O)c3ccccc3)C(=O)O)cc2)c(C)o1 | 
> 10000 | > 3020 |  | Cc1sc(N2CCN(C(=O)OC(C)(C)C)CC2)nc1CCOc1ccc(C[C@H](Nc2ccccc2C(=O)c2ccccc2)C(=O)O)cc1 | 
 |  | inactive | Cc1cc(C)c(C)c(COc2ccc(C[C@H](Nc3ccccc3C(=O)c3ccccc3)C(=O)O)cc2)c1C | 
 |  | inactive | Cc1ccc[n+]2c1=NC(C)C=2COc1ccc(C[C@H](Nc2ccccc2C(=O)c2ccccc2)C(=O)O)cc1 (stereo partly drawn) | 
 |  | inactive | COc1cc(OC)c(OC)cc1COc1ccc(C[C@H](Nc2ccccc2C(=O)c2ccccc2)C(=O)O)cc1 | 
> 10000 | 407 |  | Cc1cc(CCOc2ccc(C[C@H](Nc3ccccc3C(=O)c3ccccc3)C(=O)O)cc2)nn1-c1ccccc1 | 
 |  | inactive | Cc1ccc2cc(COc3ccc(C[C@H](Nc4ccccc4C(=O)c4ccccc4)C(=O)O)cc3)ccc2n1 | 

The remaining lines, values behind:

Compound | EC50 [2] [nM] | Ki [3] [nM] | Log Ki [4] | also measured
O=C(c1ccccc1)c1ccccc1N[C@@H](Cc1ccc(OCCOc2ccc(Br)cc2)cc1)C(=O)O |  |  |  | Log Ki [1]: inactive
COCCNc1nc(CCOc2ccc(C[C@H](Nc3ccccc3C(=O)c3ccccc3)C(=O)O)cc2)c(C)s1 | > 10000 | 1860 |  | solubility thermodynamic [5]: 210 µg/mL (≈ 375 µM); solubility thermodynamic [6]: 210 µg/mL (≈ 375 µM)
Cc1oc(-c2ccccc2)nc1CCOc1ccc(C[C@H](Nc2ccccc2C(=O)c2ccccc2)C(=O)O)cc1 [FARGLITAZAR] |  |  |  | solubility thermodynamic [5]: < 1 µg/mL; solubility thermodynamic [6]: < 1 µg/mL
O=C(c1ccccc1)c1ccccc1N[C@@H](Cc1ccc(OCCc2ccc(Cl)cc2)cc1)C(=O)O |  |  |  | Log Ki [1]: inactive
CCOc1ccc(COc2ccc(C[C@H](Nc3ccccc3C(=O)c3ccccc3)C(=O)O)cc2)cc1 |  |  |  | Log Ki [7]: inactive
O=C(c1ccccc1)c1ccccc1N[C@@H](Cc1ccc(O)cc1)C(=O)O |  |  | inactive | 
Cc1sc(-c2ccncc2)nc1CCOc1ccc(C[C@H](Nc2ccccc2C(=O)c2ccccc2)C(=O)O)cc1 | > 10000 | > 3020 |  | 
Cc1cc(-c2nc(CCOc3ccc(C[C@H](Nc4ccccc4C(=O)c4ccccc4)C(=O)O)cc3)c(C)s2)no1 | 1820 | 178 |  | 
Cc1sc(-c2ccccc2)nc1CCOc1ccc(C[C@H](Nc2ccccc2C(=O)c2ccccc2)C(=O)O)cc1 | 1050 | 126 |  | solubility thermodynamic [5]: < 1 µg/mL; solubility thermodynamic [6]: 2 µg/mL (≈ 3.55 µM)
Cc1ccc(-c2nc(CCOc3ccc(C[C@H](Nc4ccccc4C(=O)c4ccccc4)C(=O)O)cc3)c(C)o2)s1 | 575 | 45.7 |  | 
COc1ccc(COc2ccc(C[C@H](Nc3ccccc3C(=O)c3ccccc3)C(=O)O)cc2)cc1 |  |  |  | Log Ki [7]: inactive
CC(C)c1ccc(COc2ccc(C[C@H](Nc3ccccc3C(=O)c3ccccc3)C(=O)O)cc2)cc1 |  |  |  | Log Ki [1]: inactive
COc1cc(COc2ccc(C[C@H](Nc3ccccc3C(=O)c3ccccc3)C(=O)O)cc2)cc(Br)c1OC |  |  | inactive | 
COc1ccc(COc2ccc(C[C@H](Nc3ccccc3C(=O)c3ccccc3)C(=O)O)cc2)nc1OC |  |  | inactive | 
COC(COc1ccc(C[C@H](Nc2ccccc2C(=O)c2ccccc2)C(=O)O)cc1)c1ccccc1 (stereo partly drawn) |  |  |  | Ki [8]: 794 nM
O=C(c1ccccc1)c1ccccc1N[C@@H](Cc1ccc(OC2CCN2C(c2ccccc2)c2ccccc2)cc1)C(=O)O (stereo partly drawn) |  |  |  | Ki [8]: 1620 nM
CN(C)C(=O)c1cccc(COc2ccc(C[C@H](Nc3ccccc3C(=O)c3ccccc3)C(=O)O)cc2)n1 |  |  |  | Log Ki [7]: inactive
O=C(c1ccccc1)c1ccccc1N[C@@H](Cc1ccc(OCCc2cc(Br)no2)cc1)C(=O)O |  |  |  | Log Ki [7]: inactive
Cc1sc(N2CCOCC2)nc1CCOc1ccc(C[C@H](Nc2ccccc2C(=O)c2ccccc2)C(=O)O)cc1 | > 10000 | 1910 |  | solubility thermodynamic [5]: 4 µg/mL (≈ 7 µM); solubility thermodynamic [6]: 180 µg/mL (≈ 315 µM)
Cc1oc(N2CCCCC2)nc1CCOc1ccc(C[C@H](Nc2ccccc2C(=O)c2ccccc2)C(=O)O)cc1 | > 10000 | > 3020 |  | 
Cc1nc(-c2ccccc2)nn1CCOc1ccc(C[C@H](Nc2ccccc2C(=O)c2ccccc2)C(=O)O)cc1 | > 10000 | > 3020 |  | solubility thermodynamic [5]: 1 µg/mL (≈ 1.83 µM); solubility thermodynamic [6]: 4 µg/mL (≈ 7.32 µM)
Cc1sc(N(C)C)nc1CCOc1ccc(C[C@H](Nc2ccccc2C(=O)c2ccccc2)C(=O)O)cc1 | > 10000 | > 3020 |  | 
O=C(c1ccccc1)c1ccccc1N[C@@H](Cc1ccc(OCC2COC(C3CCCCC3)O2)cc1)C(=O)O (stereo partly drawn) |  |  | inactive | 
COc1ccccc1C(=O)N1CCC[C@H]1COc1ccc(C[C@H](Nc2ccccc2C(=O)c2ccccc2)C(=O)O)cc1 |  |  |  | Ki [8]: 955 nM
Cc1cc(C(C)C)ccc1CCOc1ccc(C[C@H](Nc2ccccc2C(=O)c2ccccc2)C(=O)O)cc1 |  |  |  | Log Ki [9]: inactive
Cc1ccc(C)c(COc2ccc(C[C@H](Nc3ccccc3C(=O)c3ccccc3)C(=O)O)cc2)c1 |  |  |  | Log Ki [7]: inactive
Cc1sc(N2CCNCC2)nc1CCOc1ccc(C[C@H](Nc2ccccc2C(=O)c2ccccc2)C(=O)O)cc1 | > 10000 | > 3020 |  | solubility thermodynamic [5]: > 10000 µg/mL; solubility thermodynamic [6]: 25 µg/mL (≈ 43.8 µM)
Cn1cc(-c2ccccc2)nc1CCOc1ccc(C[C@H](Nc2ccccc2C(=O)c2ccccc2)C(=O)O)cc1 | > 10000 | 138 |  | solubility thermodynamic [5]: < 1 µg/mL; solubility thermodynamic [6]: 4 µg/mL (≈ 7.33 µM)
Cc1ncsc1CCOc1ccc(C[C@H](Nc2ccccc2C(=O)c2ccccc2)C(=O)O)cc1 |  |  |  | Log Ki [1]: inactive
